Columns and labels:
4T1 cells [1] = assay: Cell cycle analysis; type: cell-based, murine; details: 4T1, 6 μM
In short: (§1)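 Cells were seeded at 1 × 10^5 per well and attached 24 h, then exposed to test compound for 24 h. Doxorubicin (0.5 μM) and untreated controls were run alongside. Cells were harvested, washed with PBS and stained with PI/RNase solution for DNA content. Flow cytometry gave G1, S and G2/M fractions from fluorescence intensity using predefined gates.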

MCF-7 cells [2] = assay: Annexin V-FITC/PI apoptosis assay, MCF-7; type: cell-based, human
In short: (§2)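 Cells were seeded at 1 × 10^5 per well and allowed to adhere 24 h, then treated 24 h with test compound (2, 4, 6 μM) alongside untreated controls. They were harvested, washed in PBS and stained with annexin V-FITC plus PI in binding buffer, 20 min, dark, room temperature. Flow cytometry gave percentages of viable, early apoptotic, late apoptotic and necrotic cells.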

MCF-7 cells [3] = assay: Cell cycle analysis; type: cell-based, human; details: MCF-7, 6 μM
In short: as §1

4T1 cells [4] = assay: Annexin V-FITC/PI apoptosis assay, 4T1; type: cell-based, murine
In short: as §2

MDA-MB-231 cells [5] = assay: Cell cycle analysis; type: cell-based, human; details: MDA-MB-231, 4 μM
In short: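 Cells were treated with test compound at 0.5, 1, 2 and 4 μM beside untreated controls. They were stained with propidium iodide and analysed by flow cytometry to give the percentages of cells in G1, S and G2/M phases.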

[6] = test system: BCL-2 and Survivin expression in MDA-MB-231 cells; assay: Gene expression analysis by RT-qPCR; type: cell-based, human
In short: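 Cells were treated 48 h with varying test compound concentrations, then total RNA was extracted and checked spectrophotometrically. 2 μg RNA was reverse-transcribed to cDNA. BCL2 and Survivin transcripts were measured by RT-qPCR and quantified by the 2−ΔΔCt method against β2-microglobulin as reference gene.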

4T1 cells [7] = assay: SRB cytotoxicity assay, 4T1; type: cell-based, murine
In short: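 Single-dose screen: cells in DMEM/10% FBS at 37 °C, 5% CO2, seeded at 3000 per well, attached 24 h, then exposed to test compound at 25 μM final for 48 h. Fixed in cold 10% TCA, 1 h, 4 °C; stained 0.057% SRB, 30 min, dark, room temperature; rinsed with 1% acetic acid; dye solubilised in Tris base pH 10.5; absorbance 510 nm; percent cell death.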

MCF-7 cells [8] = assay: SRB cytotoxicity assay, MCF-7; type: cell-based, human
BEAS-2B lung cells = assay: SRB cytotoxicity assay, BEAS-2B normal cells; type: cell-based; details: Homo sapiens, read-out: IC50 value, BEAS-2B lung cells
In short: (§3)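 Dose–response SRB assay: cells at 3000 per well were attached 24 h, then treated 48 h with test compound at 0.39–25 μM. They were TCA-fixed and stained with 0.057% SRB. Bound dye was dissolved in Tris base pH 10.5 and read at 510 nm. IC50 was fitted by non-linear regression.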

MDA-MB-231 cells [9] = assay: SRB cytotoxicity assay, MDA-MB-231; type: cell-based, human
HEK-293 kidney cells = assay: SRB cytotoxicity assay, HEK-293 normal cells; type: cell-based; details: Homo sapiens, HEK293, read-out: IC50 value, HEK-293 kidney cells
In short: as §3

MDA-MB-231 cells [10] = assay: 3D spheroid; type: cell-based, human; details: 8 days
In short: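 Single-cell suspensions in 1.5% methylcellulose/DMEM with 20% FBS were seeded at 1 × 10^5 cells per well over a 1% agarose–DMEM base for non-adherent growth. Cells were treated with test compound (0.5, 1, 2 μM) or doxorubicin and incubated 8 days. Spheres (≥20 cells) were imaged by fluorescence microscopy and counted per microscopic field.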

Cc1ccc(C(=O)c2c(-c3ccccc3)n(Cc3ccccc3)c(=O)c3c2c2ccccc2n3C)cc1 [9c, 2-Benzyl-9-methyl-4-(4-methylbenzoyl)-3-phenyl-2,9-dihydro-1H-pyrido[3,4-b]indol-1-one]
G1 phase population (4T1 cells [1]): 50.1%
G2/M population (4T1 cells [1]): 41.1%
Early apoptosis (MCF-7 cells [2]; MCF-7, 2 μM): 7.2%
Total apoptotic population (early + late) (MCF-7 cells [2]; MCF-7, 2 μM): 11.3%
Early apoptosis (MCF-7 cells [2]; MCF-7, 4 μM): 8.05%
Total apoptotic population (early + late) (MCF-7 cells [2]; MCF-7, 4 μM): 14.1%
Early apoptosis (MCF-7 cells [2]; MCF-7, 6 μM): 9.9%
Total apoptotic population (early + late) (MCF-7 cells [2]; MCF-7, 6 μM): 16.5%
G1 phase population (MCF-7 cells [3]): 85.6%
Early apoptosis (4T1 cells [4]; 4T1, 2 μM): 13.5%
Total apoptosis (4T1 cells [4]; 4T1, 2 μM): 16.5%
Early apoptosis (4T1 cells [4]; 4T1, 4 μM): 19.2%
Total apoptosis (4T1 cells [4]; 4T1, 4 μM): 23.5%
Early apoptosis (4T1 cells [4]; 4T1, 6 μM): 22%
Total apoptosis (4T1 cells [4]; 4T1, 6 μM): 27.2%
G1 phase population (MDA-MB-231 cells [5]): 46.9%
G2/M population (MDA-MB-231 cells [5]): 41.9%
Expression of BCL-2 [6]: significantly downregulated
Expression of Survivin [6]: significantly downregulated
cytotoxicity at 25 µM (4T1 cells [7]; Mus musculus, 4T1, 48 h, read-out: Average cell death (%) 4T1): 72.34 ± 0.04%
IC50 (4T1 cells [7]; Mus musculus, 4T1, 48 h, read-out: IC50 value, 4T1): 3.71 ± 0.39 µM
Average cell death (%) 4T1 (4T1 cells [7]; at 25 μM, 48 h, SRB assay): 72.34 ±4.04%
cytotoxicity at 25 µM (MCF-7 cells [8]; Homo sapiens, MCF7, 48 h, read-out: Average cell death (%) MCF-7): 75.14 ± 0.02%
IC50 (MCF-7 cells [8]; Homo sapiens, MCF7, 48 h, read-out: IC50 value, MCF-7): 4.34 ± 0.31 µM
Average cell death (%) MCF-7 (MCF-7 cells [8]; at 25 μM, 48 h, SRB assay): 75.14 ±4.02%
IC50 (BEAS-2B lung cells): 7.18 ± 0.32 µM
cytotoxicity at 25 µM (MDA-MB-231 cells [9]; Homo sapiens, MDA-MB-231, 48 h, read-out: Average cell death (%) MDA-MB-231): 94.7 ± 1.1%
IC50 (MDA-MB-231 cells [9]; Homo sapiens, MDA-MB-231, 48 h, read-out: IC50 value, MDA-MB-231): 0.77 ± 0.03 µM
Selectivity for MDA-MB-231 breast cancer cells (MDA-MB-231 cells [9]; MDA-MB-231 over normal HEK-293 kidney and BEAS-2B lung cells): ~10 fold
IC50 (HEK-293 kidney cells): 7.96 ± 0.04 µM
Number of spheres (MDA-MB-231 cells [10]; MDA-MB-231, 0.5, 1, and 2 μM): reduced the number of spheres in a dose-dependent manner
Sphere formation (MDA-MB-231 cells [10]; MDA-MB-231, methylcellulose): completely abrogated sphere formation
